Rows were chosen to be rich in hits. Some 3.5% of all compounds tested hit in one or more screens of this group.
esBAF inh = inhibitors of esBAF chromatin remodeling in mouse ES cells | Bmi1-luciferase knock-in reporter, 24 h; 100% = twice the neutral-well signal | reporter increase, % at 12.5 µM | hit rate 2% among 350,000 | AID 602393; in the data active = activation above about 40%; inconclusive = no clear call, values can overlap the other calls;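 also: 0% = median of the plate's neutral control wells and 100% = double that signal; a rise in the Bmi1 reporter signal indicates esBAF inhibition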
MITF TRPM1 HTS = increases MITF-driven TRPM1 promoter luciferase signal; activation, % at 12.5 µM; SK-MEL-5 TRPM1-promoter luciferase, 24 h; % of positive control, neutral wells = 0; hit rate 0.75% among 300,000; AID 588334;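 active = mean activation of at least 80% with every replicate also reaching 80%; inconclusive = mean reaches 80% but some replicate falls short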;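 also: 0% = neutral control wells and 100% = parthenolide positive control wells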
ERAP1 inh = blocks human ERAP1 aminopeptidase activity; Q9NZ08; recombinant ERAP1, Leu-AMC fluorescence, 60 min; inhibition, % at 10.7 µM; hit rate 0.15% among 340,000; AID 652197;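 active = mean replicate inhibition of at least 30%, or all replicates individually reaching that 30% level; inactive = mean below 30% and not every replicate reaching it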;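 also: 0% = neutral control wells and 100% = L-leucinethiol positive control wells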
Target sequence (Q9NZ08 whole entry, looked up): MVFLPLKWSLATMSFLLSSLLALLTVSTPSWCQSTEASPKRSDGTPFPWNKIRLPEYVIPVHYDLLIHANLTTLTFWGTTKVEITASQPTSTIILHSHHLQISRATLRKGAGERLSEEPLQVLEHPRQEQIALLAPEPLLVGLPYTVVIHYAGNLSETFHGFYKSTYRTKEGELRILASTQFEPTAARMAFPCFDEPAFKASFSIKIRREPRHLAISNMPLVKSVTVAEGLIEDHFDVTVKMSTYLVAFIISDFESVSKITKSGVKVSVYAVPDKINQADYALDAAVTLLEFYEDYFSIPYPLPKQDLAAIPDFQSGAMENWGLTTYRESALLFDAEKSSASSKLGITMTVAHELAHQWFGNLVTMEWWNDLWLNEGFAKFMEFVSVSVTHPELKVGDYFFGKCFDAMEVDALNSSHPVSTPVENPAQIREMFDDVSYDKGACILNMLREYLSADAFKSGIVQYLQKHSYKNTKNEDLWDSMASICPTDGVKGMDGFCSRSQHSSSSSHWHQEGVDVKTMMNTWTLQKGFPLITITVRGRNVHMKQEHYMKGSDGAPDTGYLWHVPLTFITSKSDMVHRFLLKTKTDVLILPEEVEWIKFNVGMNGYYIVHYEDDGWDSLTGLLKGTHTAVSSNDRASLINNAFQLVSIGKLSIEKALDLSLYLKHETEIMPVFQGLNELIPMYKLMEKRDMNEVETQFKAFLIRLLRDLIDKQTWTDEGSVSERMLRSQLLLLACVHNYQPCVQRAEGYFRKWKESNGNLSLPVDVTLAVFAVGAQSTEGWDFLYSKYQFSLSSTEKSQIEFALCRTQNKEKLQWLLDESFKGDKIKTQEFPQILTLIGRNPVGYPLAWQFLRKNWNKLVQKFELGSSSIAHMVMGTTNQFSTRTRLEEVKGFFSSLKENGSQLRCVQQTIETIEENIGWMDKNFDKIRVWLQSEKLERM
Env fusion inh = blocks HIV Env-driven cell-cell fusion; HeLa-JRFL Env/CEM21 cell fusion, luciferase; inhibition, % at 12.3 µM; hit rate 1.1% among 360,000;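 active = mean replicate inhibition score of at least 50 and every replicate individually at or above 50; inconclusive = only one of the two criteria met; inactive = mean below 50 and not all replicates reaching 50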;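 also: 0% = plate neutral controls and 100% = maraviroc near 300 nM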
Cneo AK release = causes C. neoformans cell lysis; AID 651654; adenylate kinase release luminescence, 4 h; normalised: neutral wells 0, clomiphene wells 100; hit rate 0.2% among 360,000; lysis activity, % at 15 µM;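 active = mean lysis activity across replicates of at least 80%, whatever share of replicates individually reach that level; inactive = mean lysis activity below 80%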
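Material – Cryptococcus neoformans yeast cells · Quantity – 5 × 10^6 yeast cells/mL · Buffer or medium – YPD medium · Compound – single dose · Timing – 4 h static compound exposure, 37 °C, read 1 h post-reagent · Signal – adenylate kinase release luminescence · Read-out basis – lysis from increased AK signal · Benchmarks – Clomiphene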
Wnt bcat act = activators of Wnt/beta-catenin signaling; Wnt/beta-catenin reporter cell assay, activator, plate reader; activation, % at 9.35 µM; hit rate 1.2% among 300,000; in the data active = activation above about 30%, passing the limit was not always enough; inconclusive = no clear call, values can overlap the other calls;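 also: 0% = neutral control wells and 100% = positive control wells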
Starred values were filed as active, the others as inactive; i = inactive; ? = inconclusive; · = no result given; [ ] = another dose, or the depositor's remark.

SMILES | esBAF inh | MITF TRPM1 HTS | ERAP1 inh | Env fusion inh | Cneo AK release | Wnt bcat act
Fc1ccc2cnc(CCO[C@H]3CCCCO3)cc2c1 | -7.0 | 39.2 | 0.9 | -12.8 | -1.3 | 17.0
CCCC(=O)Nc1ccc2c(c1)C(=O)N(C)[C@@H]1CC[C@@H](CC(=O)N3CCCCC3)O[C@@H]1CO2 | -0.8 | · | -3.5 | · | -0.1 | ·
COc1ccc2nc(-c3ccccc3)nc(SC)c2c1 | 47.3* | 27.2 | · | 13.5 | 0.6 | 12.4
CCCn1c(=O)c2ccccc2n2c(SCc3nc4ccccc4s3)nnc12 | 42.5* | 22.3 | · | -110.7 | -4.0 | 26.6
CCCCNC(=S)N/N=C/c1ccc(C#N)cc1 | · | 0.2 | -2.7 | 4.0 | 85.9* | -0.2
O=C(c1cc2cc(Br)ccc2[nH]1)N1CCc2ccccc21 | 30.5 | 15.2 | -6.3 | -1.5 | 0.3 | 4.5
COC(=O)C[C@@H]1CC[C@@H]2[C@@H](COc3ccc(NC(=O)c4cc(C)on4)cc3C(=O)N2C)O1 | 3.8 | · | 0.2 | · | -5.3 | ·
Nc1c(C(=O)Nc2ccc3c(c2)OCCO3)nnn1Cc1ccccc1Cl | 74.2* | 145.2* | -0.6 | -75.0 | -0.8 | 25.2
Cc1ccc2cc(CCNC(=O)c3ccco3)c(=O)[nH]c2c1 | 26.0 | 103.2* | · | -84.2 | -4.7 | ·
CCn1c2ccccc2c2cc(NC(=O)CSc3nnc(-c4ccccc4OC)n3N)ccc21 | · | 4.3 | · | 133.4* | · | ·
CCC(=O)N1C[C@@H](O)COC[C@H]2O[C@@H](CC(=O)N3CCCCC3)CC[C@@H]21 | 1.2 | · | 1.6 | -8.7[16.7 µM] | -2.9 | ·
CCOc1ccc(OCCOc2ncnc3ccccc23)cc1 | 45.5* | 32.1 | · | · | -1.8 | ·
C=CCSc1nnc(-c2ccc(Cl)cc2Cl)o1 | 4.1 | 59.1 | · | -193.8 | 0.0 | ?
O=c1c2ccccc2oc2cc(-c3ccc4[nH]ccc4c3)ccc12 | -9.1 | 53.5 | 1.6 | i | -2.6 | 9.9
CC(C)(C)NC(=O)CSc1nc(-c2ccccc2)c(-c2ccccc2)[nH]1 | -7.2 | -11.9 | · | 63.8* | 4.2 | ·
COc1ccccc1CNC(=O)C[C@H]1CC[C@H]2[C@@H](COC[C@H](O)CN2C(=O)Nc2ccccc2)O1 | 0.1 | · | -5.2 | · | -0.6 | ·
COc1ccc(OCCCSc2ncccn2)cc1 | 56.8* | 112.9* | · | · | -2.3 | ·
Oc1ccc2ccccc2c1C=Nc1ccc(Cl)cn1 | · | -2.7 | 7.7 | 12.6 | · | 45.7*
COc1ccccc1S(=O)(=O)N[C@@H]1CC[C@H](CCNC(=O)C2CC2)O[C@@H]1CO | 14.8 | · | 0.4 | 8.7[16.7 µM] | -2.0 | ·
COc1ccc(-c2nc(SC)n(S(=O)(=O)c3ccccc3)n2)cc1 | 52.8* | 56.5 | · | · | 0.9 | ·
O=C(NCc1cccnc1)c1c[nH]c2cc3c(cc2c1=O)OCCO3 | 62.0* | · | · | 74.6* | -8.5 | ·
COc1ccc(-c2nnn(CC(=O)N(Cc3cccs3)C(C)C(=O)NC3CCCC3)n2)cc1OC (centres undefined) | 7.2 | · | · | 78.2* | 2.2 | ·
C/C(CC(=O)Nc1ccc2c(c1)OCCO2)=N\NC(=O)c1ccccc1F | -5.5 | 5.8 | -1.8 | -8.5 | -0.7 | 0.3
O=C(C[C@H]1CC[C@@H]2[C@H](COC[C@H](O)CN2Cc2ccc(C(F)(F)F)cc2)O1)N1CCc2ccccc2C1 | 12.5 | · | -1.2 | · | -0.7 | ·
COc1ccc(C(=O)NCCc2cc3ccc(C)c(C)c3[nH]c2=O)cc1OC | · | -3.8 | 2.7 | 3.6 | · | -1.6
SMILES | esBAF inh | MITF TRPM1 HTS | ERAP1 inh | Env fusion inh | Cneo AK release | Wnt bcat act
COC(=O)Cn1nnc2c(cnn2-c2ccccc2)c1=O | · | 9.0 | 0.0 | 3.7 | · | 2.4
CC(C)c1ccc(C(C(C(=O)c2ccccc2)N2CCOCC2)N2CCOCC2)cc1 (centres undefined) | 46.5* | 28.0 | -0.2 | -6.4 | -0.7 | 9.0
C[C@@H]1CN([C@H](C)CO)C(=O)c2c(c3ccccc3n2C)-c2ccccc2CO[C@@H]1CN(C)S(=O)(=O)c1cccc(F)c1 | 5.5 | · | 0.7 | 95.2*[16.7 µM] | -1.3 | ·
C(=C\c1ccccc1)/C=N/Nc1nc2ccccc2s1 | 65.8* | 101.3* | · | -291.0 | -0.6 | ?
Cc1ccccc1NC(=O)c1ccc(OCC(=O)Nc2ccccc2F)cc1 | · | 0.4 | 0.3 | -4.2 | · | 0.3
COc1ccc(C(=O)N/N=C/C(=O)c2ccccc2)cc1 | 62.1* | 77.8 | -2.6 | -69.9 | -19.6 | 32.3*
CCOc1ccc(-c2nnc(SCC(=O)N3CCNC3=O)o2)cc1 | -41.7 | 33.1 | 0.4 | -50.8 | -4.6 | 45.3*
C[C@@H]1CCCCO[C@H](CN(C)Cc2ccccc2)[C@@H](C)CN([C@@H](C)CO)C(=O)c2cc(NS(C)(=O)=O)ccc2O1 | 2.6 | · | -0.9 | -5.3[16.7 µM] | 2.9 | ·
CSc1nsc(SCC(=O)Nc2ccc3c(c2)OCCO3)n1 | 42.8* | 69.4 | · | -44.1 | -1.1 | 26.3
COc1ccc(-c2csc(COC(=O)C(C)(C)C)n2)cc1 | · | 40.9 | 3.5 | -4.5 | · | 11.0
O=C(C[C@@H]1CC[C@H]2[C@@H](COC[C@H](O)CN2C(=O)C2CC2)O1)NCc1ccncc1 | -2.1 | · | 2.5 | · | -5.9 | ·
O=C(O)c1cc(N/N=C/C=C/c2ccccc2[N+](=O)[O-])ccc1Cl | 35.2 | 55.6 | -0.6 | -43.7 | -1.2 | 60.4*
CCC(=O)Nc1ccc(NC(=O)c2cccc(OC)c2)nc1 | 32.9 | ? | · | -161.3 | -5.9 | ·
COc1ccc(-c2nnc(N)s2)cc1 | 29.0 | 12.8 | · | -14.2 | -0.4 | 13.1
COc1ccc(Cl)c(Cn2c(NCc3ccco3)nc3c2c(=O)n(C)c(=O)n3C)c1 | · | -5.5 | · | · | · | ·
C[C@H]1CN([C@@H](C)CO)C(=O)c2cc(NC(=O)Nc3ccc(F)cc3)ccc2O[C@@H]1CN(C)CC1CC1 | · | · | 0.5 | · | · | ·
CCc1ccc(C(C)NC(=S)NCc2ccc(F)cc2)cc1 (centres undefined) | -4.2 | 4.3 | -1.1 | 18.9 | 115.0* | 10.6
OC[C@@H]1[C@H](c2ccc(-c3ccc(F)cc3)cc2)[C@@H]2CN(CCC(F)(F)F)CCCCN12 | · | · | 1.6 | · | 0.4 | ·
C[C@H]1CN([C@@H](C)CO)C(=O)Cc2cc(NC(=O)Cn3cnnn3)ccc2O[C@@H]1CN(C)S(C)(=O)=O | 5.4 | · | · | 5.0[16.7 µM] | -2.0 | ·
Cc1nc2ccc(NC(=O)CCC3CCCC3)cc2s1 | 49.6* | 73.2 | -0.1 | -3.1 | 1.7 | 3.4
O=C(NCC[C@@H]1CC[C@H](NC(=O)C2CCCC2)[C@@H](CO)O1)c1cnccn1 | 0.1 | · | -0.1 | 1.7[16.7 µM] | -3.5 | ·
Cc1cc(OCc2cc(C(=O)N(C)C3CCOCC3)no2)cc(C)c1Cl | 61.4* | 62.6 | -4.3 | -51.4 | -1.0 | 30.0
c1ccc2c(CSc3nnc(-c4ccncc4)o3)cccc2c1 | -27.7 | 7.9 | · | -40.7 | 0.5 | -0.1
Nc1ccc2c(c1)Cc1c(F)cccc1-2 | 57.2* | 65.3 | · | · | -1.1 | ·

Compound activity deposited in PubChem by Broad Institute.
